Legend:
[1] = Cytotoxicity against human SMMC-7221 cells assessed as reduction in cell viability after 48 hrs by MTS assay; format: functional, cell-based; details: SMMC-7221, 48 h
Summary of the method: (§1)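 Cells (5 × 10^3 per well) were plated 12 h before treatment, then exposed continuously to compound for 48 h. MTS was added, with 1–4 h incubation at 37 °C and OD read at 490 nm. IC50 is the concentration cutting OD by 50% versus untreated cells, taken from dose–response curves. Values are the mean of three independent determinations.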

A549 = assay: Cytotoxicity against human A549 cells assessed as reduction in cell viability after 48 hrs by MTS assay; format: functional, cell-based; details: A549, 48 h; summary of the method: as §1
MCF7 = assay: Cytotoxicity against human MCF7 cells assessed as reduction in cell viability after 48 hrs by MTS assay; format: functional, cell-based; details: MCF7, 48 h; summary of the method: as §1
SW480 = assay: Cytotoxicity against human SW480 cells assessed as reduction in cell viability after 48 hrs by MTS assay; format: functional, cell-based; details: SW480, 48 h; summary of the method: as §1
L02 = assay: Cytotoxicity against human LO2 cells assessed as reduction in cell viability after 48 hrs by MTS assay; format: cell-based; details: L02, 48 h; summary of the method: as §1
[2] = Cell cycle arrest in human SMMC-7221 cells assessed as accumulation at G0/G1 phase at 1 uM after 24 hrs by propidium iodide/RNase A staining based FACSCalibur flow cytometry analysis (reference value: 72.17 +/- 1.0 %); format: functional
[3] = Cell cycle arrest in human SMMC-7221 cells assessed as accumulation at S phase at 1 uM after 24 hrs by propidium iodide/RNase A staining based FACSCalibur flow cytometry analysis (reference value: 14.733 +/- 1.29 %); format: functional
[4] = Cell cycle arrest in human SMMC-7221 cells assessed as accumulation at G0/G1 phase at 2 uM after 24 hrs by propidium iodide/RNase A staining based FACSCalibur flow cytometry analysis (reference value: 72.17 +/- 1.0 %); format: functional
[5] = Cell cycle arrest in human SMMC-7221 cells assessed as accumulation at S phase at 2 uM after 24 hrs by propidium iodide/RNase A staining based FACSCalibur flow cytometry analysis (reference value: 14.733 +/- 1.29 %); format: functional
[6] = Cell cycle arrest in human SMMC-7221 cells assessed as accumulation at G2/M phase at 2 uM after 24 hrs by propidium iodide/RNase A staining based FACSCalibur flow cytometry analysis (reference value: 8.21 +/- 0.38 %); format: functional
[7] = Cell cycle arrest in human SMMC-7221 cells assessed as accumulation at G0/G1 phase at 4 uM after 24 hrs by propidium iodide/RNase A staining based FACSCalibur flow cytometry analysis (reference value: 72.17 +/- 1.0 %); format: functional
[8] = Cell cycle arrest in human SMMC-7221 cells assessed as accumulation at S phase at 4 uM after 24 hrs by propidium iodide/RNase A staining based FACSCalibur flow cytometry analysis (reference value: 14.733 +/- 1.29 %); format: functional
[9] = Cell cycle arrest in human SMMC-7221 cells assessed as accumulation at G2/M phase at 4 uM after 24 hrs by propidium iodide/RNase A staining based FACSCalibur flow cytometry analysis (reference value: 8.21 +/- 0.38 %); format: functional
[10] = Induction of apoptosis in human SMMC-7221 cells assessed as viable cells at 0.5 uM after 48 hrs by AnnexinV-FITC/propidium iodide staining based FACSCalibur flow cytometry analysis (reference value: 89.8 %); format: functional; details: SMMC-7221, 48 h, read-out: Activity
[11] = Induction of apoptosis in human SMMC-7221 cells assessed as late apoptotic cells at 0.5 uM after 48 hrs by AnnexinV-FITC/propidium iodide staining based FACSCalibur flow cytometry analysis (reference value: 7.7 %); format: functional
[12] = Induction of apoptosis in human SMMC-7221 cells assessed as necrotic cells at 0.5 uM after 48 hrs by AnnexinV-FITC/propidium iodide staining based FACSCalibur flow cytometry analysis (reference value: 2.34 %); format: functional
[13] = Induction of apoptosis in human SMMC-7221 cells assessed as late apoptotic cells at 1 uM after 48 hrs by AnnexinV-FITC/propidium iodide staining based FACSCalibur flow cytometry analysis (reference value: 7.7 %); format: functional
[14] = Induction of apoptosis in human SMMC-7221 cells assessed as necrotic cells at 1 uM after 48 hrs by AnnexinV-FITC/propidium iodide staining based FACSCalibur flow cytometry analysis (reference value: 2.34 %); format: functional
[15] = Induction of apoptosis in human SMMC-7221 cells assessed as viable cells at 2 uM after 48 hrs by AnnexinV-FITC/propidium iodide staining based FACSCalibur flow cytometry analysis (reference value: 89.8 %); format: functional; details: SMMC-7221, 48 h, read-out: Activity
[16] = Induction of apoptosis in human SMMC-7221 cells assessed as early apoptotic cells at 2 uM after 48 hrs by AnnexinV-FITC/propidium iodide staining based FACSCalibur flow cytometry analysis (reference value: 0.106 %); format: functional
[17] = Induction of apoptosis in human SMMC-7221 cells assessed as late apoptotic cells at 2 uM after 48 hrs by AnnexinV-FITC/propidium iodide staining based FACSCalibur flow cytometry analysis (reference value: 7.7 %); format: functional
[18] = Induction of apoptosis in human SMMC-7221 cells assessed as necrotic cells at 2 uM after 48 hrs by AnnexinV-FITC/propidium iodide staining based FACSCalibur flow cytometry analysis (reference value: 2.34 %); format: functional
[19] = Induction of apoptosis in human SMMC-7221 cells assessed as viable cells at 4 uM after 48 hrs by AnnexinV-FITC/propidium iodide staining based FACSCalibur flow cytometry analysis (reference value: 89.8 %); format: functional; details: SMMC-7221, 48 h, read-out: Activity
[20] = Induction of apoptosis in human SMMC-7221 cells assessed as early apoptotic cells at 4 uM after 48 hrs by AnnexinV-FITC/propidium iodide staining based FACSCalibur flow cytometry analysis (reference value: 0.106 %); format: functional
[21] = Induction of apoptosis in human SMMC-7221 cells assessed as late apoptotic cells at 4 uM after 48 hrs by AnnexinV-FITC/propidium iodide staining based FACSCalibur flow cytometry analysis (reference value: 7.7 %); format: functional
[22] = Induction of apoptosis in human SMMC-7221 cells assessed as necrotic cells at 4 uM after 48 hrs by AnnexinV-FITC/propidium iodide staining based FACSCalibur flow cytometry analysis (reference value: 2.34 %); format: functional
[23] = Induction of apoptosis in human SMMC-7221 cells assessed as viable cells at 8 uM after 48 hrs by AnnexinV-FITC/propidium iodide staining based FACSCalibur flow cytometry analysis (reference value: 89.8 %); format: functional; details: SMMC-7221, 48 h, read-out: Activity
[24] = Induction of apoptosis in human SMMC-7221 cells assessed as early apoptotic cells at 8 uM after 48 hrs by AnnexinV-FITC/propidium iodide staining based FACSCalibur flow cytometry analysis (reference value: 0.106 %); format: functional
[25] = Induction of apoptosis in human SMMC-7221 cells assessed as late apoptotic cells at 8 uM after 48 hrs by AnnexinV-FITC/propidium iodide staining based FACSCalibur flow cytometry analysis (reference value: 7.7 %); format: functional

COc1cccc2c1N(CCCn1c[n+](Cc3ccc(C)cc3)c3cc(C)c(C)cc31)C[C@@H]1Cc3ccc(Br)cc3[C@H]21.[Br-]
IC50 [1]: 520 nM | IC50 (A549): 1300 nM | IC50 (MCF7): 680 nM | IC50 (SW480): 750 nM | IC50 (L02): 2100 nM | Activity [2]: 80.32% | Activity [3]: 10.18% | Activity [4]: 80.22% | Activity [5]: 9.27% | Activity [6]: 9.16% | Activity [7]: 62.54% | Activity [8]: 12.76% | Activity [9]: 5.98% | viability at 0.5 µM [10]: 84.2% | Activity [11]: 8.66% | Activity [12]: 6.79% | Activity [13]: 14.6% | Activity [14]: 5.66% | viability at 2 µM [15]: 77.7% | Activity [16]: 0.216% | Activity [17]: 16% | Activity [18]: 6.13% | viability at 4 µM [19]: 15.2% | Activity [20]: 0.919% | Activity [21]: 76.8% | Activity [22]: 7.08% | viability at 8 µM [23]: 5.16% | Activity [24]: 0.157% | Activity [25]: 81.4%
